Results on 1 molecule are retold here after ChEMBL document CHEMBL4431326, “Tumor Targeting with Novel 6-Substituted Pyrrolo [2,3-d] Pyrimidine Antifolates with Heteroatom Bridge Substitutions via Cellular Uptake by Folate Receptor α and the Proton-Coupled Folate Transporter and Inhibition of de Novo Purine Nucleotide Biosynthesis” (J Med Chem, 2016).

For series [1], the system named is KB. In words: Antiproliferative activity against human KB cells expressing human RFC/FR-alpha/PCFT assessed as reduction in cell viability measured after 96 hrs by Cell-Titer Blue fluorescence analysis. It is filed as functional, cell-based.
Series [2] relates to KB. The series can be described thus: Antiproliferative activity against human KB cells expressing human RFC/FR-alpha/PCFT assessed as reduction in cell viability measured after 96 hrs in presence of folic acid by Cell-Titer Blue fluorescence analysis. It is filed as functional, cell-based.
For series [3], the target named is T1, GAR transformylase/AICAR transformylase (Homo sapiens) (UniProt P31939+P22102). In words: Inhibition of GARFTase/AICARFTase in human KB cells expressing RFC/FR-alpha/PCFT assessed as cell growth inhibition measured after 96 hrs in presence of 60 uM adenosine by Cell-Titer Blue fluorescence analysis. It is filed as cell-based.
T1 sequence (P22102 whole entry, looked up): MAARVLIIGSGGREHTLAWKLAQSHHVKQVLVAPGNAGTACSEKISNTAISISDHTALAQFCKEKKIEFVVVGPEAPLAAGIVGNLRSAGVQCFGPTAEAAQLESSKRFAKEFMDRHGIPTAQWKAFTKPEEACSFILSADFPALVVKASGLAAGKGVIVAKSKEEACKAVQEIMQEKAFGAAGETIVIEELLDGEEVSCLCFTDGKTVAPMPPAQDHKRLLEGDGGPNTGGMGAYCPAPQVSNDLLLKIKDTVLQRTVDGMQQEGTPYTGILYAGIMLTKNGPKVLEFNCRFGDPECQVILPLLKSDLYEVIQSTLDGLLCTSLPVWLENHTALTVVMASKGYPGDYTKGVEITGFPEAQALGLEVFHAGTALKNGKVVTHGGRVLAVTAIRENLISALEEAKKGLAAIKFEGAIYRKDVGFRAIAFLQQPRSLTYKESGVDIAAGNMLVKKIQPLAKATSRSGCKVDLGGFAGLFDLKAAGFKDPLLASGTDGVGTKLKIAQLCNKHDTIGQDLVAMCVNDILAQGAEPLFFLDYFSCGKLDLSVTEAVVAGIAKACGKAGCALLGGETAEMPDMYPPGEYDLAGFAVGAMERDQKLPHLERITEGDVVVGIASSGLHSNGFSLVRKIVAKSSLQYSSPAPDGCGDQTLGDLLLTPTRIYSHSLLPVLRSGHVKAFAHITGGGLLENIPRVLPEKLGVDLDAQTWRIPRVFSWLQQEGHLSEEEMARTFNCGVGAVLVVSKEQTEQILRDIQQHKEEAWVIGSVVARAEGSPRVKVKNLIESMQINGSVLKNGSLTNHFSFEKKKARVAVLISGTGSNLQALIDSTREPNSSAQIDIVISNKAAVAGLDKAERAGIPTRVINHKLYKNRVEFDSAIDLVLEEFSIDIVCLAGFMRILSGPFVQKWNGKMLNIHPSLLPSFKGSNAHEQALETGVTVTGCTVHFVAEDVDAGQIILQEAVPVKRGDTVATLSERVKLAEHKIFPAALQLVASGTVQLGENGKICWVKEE
T1 sequence (P31939 whole entry, looked up): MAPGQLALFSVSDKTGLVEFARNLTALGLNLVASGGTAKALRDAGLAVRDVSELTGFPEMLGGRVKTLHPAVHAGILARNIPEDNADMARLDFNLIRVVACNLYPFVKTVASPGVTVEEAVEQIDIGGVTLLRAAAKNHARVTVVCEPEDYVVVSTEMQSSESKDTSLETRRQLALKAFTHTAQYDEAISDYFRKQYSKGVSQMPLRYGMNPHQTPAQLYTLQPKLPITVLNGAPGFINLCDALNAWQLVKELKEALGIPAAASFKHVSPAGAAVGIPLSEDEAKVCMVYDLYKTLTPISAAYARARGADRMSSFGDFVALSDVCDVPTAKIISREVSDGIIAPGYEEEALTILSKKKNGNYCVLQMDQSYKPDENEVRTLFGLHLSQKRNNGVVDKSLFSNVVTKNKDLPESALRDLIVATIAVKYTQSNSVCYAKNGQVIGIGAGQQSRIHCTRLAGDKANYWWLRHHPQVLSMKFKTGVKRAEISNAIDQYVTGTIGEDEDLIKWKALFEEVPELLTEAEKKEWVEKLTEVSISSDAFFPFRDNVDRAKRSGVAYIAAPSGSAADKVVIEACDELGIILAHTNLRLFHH
Series [4] has as its target T1, GAR transformylase/AICAR transformylase (Homo sapiens). The series can be described thus: Inhibition of GARFTase/AICARFTase in human KB cells expressing RFC/FR-alpha/PCFT assessed as cell growth inhibition measured after 96 hrs in presence of 10 uM thymidine by Cell-Titer Blue fluorescence analysis. It is filed as cell-based.
For series [5], the target named is Folate receptor alpha (Homo sapiens) (UniProt P15328). The series can be described thus: Displacement of [3H]folic acid from human FR-alpha receptor expressed in Chinese hamster RT16 cells measured after 15 mins relative to folic acid. In kind it is cell-based. The arrangement: concentration or dose not given beside the values. Background: Loss of bound radioactivity is the signal in a displacement assay; it reports binding, not function.
Chain of Folate receptor alpha (Homo sapiens) (P15328 25-234 limits assumed): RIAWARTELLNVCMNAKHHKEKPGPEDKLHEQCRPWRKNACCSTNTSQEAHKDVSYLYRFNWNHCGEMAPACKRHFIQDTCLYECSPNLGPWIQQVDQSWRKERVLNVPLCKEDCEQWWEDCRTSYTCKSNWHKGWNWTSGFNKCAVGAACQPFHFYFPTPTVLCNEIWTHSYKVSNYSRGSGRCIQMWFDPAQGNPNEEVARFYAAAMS

The target in series [6] is Folate receptor beta (Homo sapiens) (UniProt P14207). In words: Displacement of [3H]folic acid from human FR-beta receptor expressed in Chinese hamster D4 cells measured after 15 mins relative to folic acid. It is filed as cell-based.
Chain of Folate receptor beta (Homo sapiens) (P14207 17-230 limits assumed): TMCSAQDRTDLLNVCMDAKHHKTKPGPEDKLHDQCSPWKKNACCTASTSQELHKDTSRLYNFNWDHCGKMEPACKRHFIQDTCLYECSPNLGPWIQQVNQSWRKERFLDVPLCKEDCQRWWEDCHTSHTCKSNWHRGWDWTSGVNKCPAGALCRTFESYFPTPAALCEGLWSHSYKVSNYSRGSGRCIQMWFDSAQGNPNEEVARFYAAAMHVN
For series [7], the target named is T2, Proton-coupled folate transporter (Homo sapiens) (UniProt Q96NT5).
T2 sequence (whole entry): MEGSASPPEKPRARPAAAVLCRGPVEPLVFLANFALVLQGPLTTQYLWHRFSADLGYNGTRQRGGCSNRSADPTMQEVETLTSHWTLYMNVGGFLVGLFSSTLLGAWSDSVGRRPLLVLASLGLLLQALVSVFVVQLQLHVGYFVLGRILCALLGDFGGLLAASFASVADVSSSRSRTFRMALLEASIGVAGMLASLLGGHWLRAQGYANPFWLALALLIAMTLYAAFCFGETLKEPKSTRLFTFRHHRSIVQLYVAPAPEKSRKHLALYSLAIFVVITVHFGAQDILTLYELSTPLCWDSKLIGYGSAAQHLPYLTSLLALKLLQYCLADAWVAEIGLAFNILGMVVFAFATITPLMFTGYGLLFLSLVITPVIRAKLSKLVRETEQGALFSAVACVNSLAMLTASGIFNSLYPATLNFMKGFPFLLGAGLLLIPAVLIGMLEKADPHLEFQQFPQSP
In words: Inhibition of [3H]MTX uptake at human PCFT expressed in Chinese hamster R2/PCFT4 cells at 10 uM and pH 5.5 measured after 5 mins. In kind it is cell-based.

Series [8] concerns the target T2, Proton-coupled folate transporter (Homo sapiens). The series can be described thus: Inhibition of [3H]MTX uptake at human PCFT expressed in Chinese hamster R2/PCFT4 cells at 10 uM and pH 6.8 measured after 5 mins. In kind it is cell-based.
For series [9] the target is unchanged. The series can be described thus: Inhibition of [3H]MTX uptake at human PCFT expressed in Chinese hamster R2/PCFT4 cells at 1 uM and pH 5.5 measured after 5 mins. In kind it is cell-based.
In series [10] the test system is IGROV-1. The series can be described thus: Antiproliferative activity against human IGROV1 cells expressing human FR-alpha/PCFT assessed as reduction in cell viability measured after 96 hrs by Cell-Titer Blue fluorescence analysis. It is filed as functional, cell-based. The note with it: IGROV-1, 96 h.
Series [11] deals with IGROV-1. The series can be described thus: Antiproliferative activity against human IGROV1 cells expressing human FR-alpha/PCFT assessed as reduction in cell viability measured after 96 hrs in presence of folic acid by Cell-Titer Blue fluorescence analysis. It is filed as functional, cell-based. Conditions: IGROV-1, 96 h.
For series [12], the system named is IGROV-1. The series can be described thus: Antitumor activity against human IGROV1 cells xenografted into folate-deficient diet fed SCID mouse assessed as tumor growth at 150 mg/kg, iv administered […] post 2 days of tumor implantation measured on day 20 relative to control. It is filed as functional. In short, it runs like this:
(§1)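 Female NCR SCID mice (11 weeks old, ~20 g) are fed a folate-deficient diet from 14 days before implant. IGROV1 fragments (30–60 mg) are trocar-implanted subcutaneously in both flanks, and mice are randomised at 5/group. Tail-vein dosing starts on day 2: 28 mg/kg/inj Q3dx5, or 96 or 150 mg/kg/inj Q3dx4. Vehicle is 5% ethanol, 1% Tween-80, 0.5% NaHCO3 in water at pH 6.5. Caliper tumor mass is (a×b²)/2, T/C is taken when controls reach 700–1200 mg, and weights are recorded daily.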
(Xenograft models place foreign cells or tissue in a host animal.)

In series [13] the test system is IGROV-1. In words: Antitumor activity against human IGROV1 cells xenografted into folate-deficient diet fed SCID mouse assessed as tumor growth delay at 150 mg/kg, iv administered […] post 2 days of tumor implantation. In kind it is functional. In short, it runs like this: (§2)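 Female NCR SCID mice, 11 weeks, ~20 g, on folate-deficient or standard diet from 14 days pre-implant; bilateral s.c. IGROV1 fragments (30–60 mg); 5 mice/group; tail-vein dosing from day 2 (Q3d schedules) in 5% ethanol, 1% Tween-80, 0.5% NaHCO3, water, pH 6.5; caliper mass (a×b²)/2; T/C and T−C delay.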

Series [14] has as its system IGROV-1. The series can be described thus: Antitumor activity against human IGROV1 cells xenografted into folate-deficient diet fed SCID mouse assessed as tumor cell kill at 150 mg/kg, iv administered […] post 2 days of tumor implantation measured on day 20. It is filed as functional.
Series [15] can be described thus: Toxicity in folate-deficient diet fed SCID mouse xenografted with human IGROV1 cells assessed as body weight loss at 28 mg/kg, iv administered […] post 2 days of tumor implantation measured after 48 hrs of last dosage. It is filed as organism-based. Conditions: in vivo. In a few lines: as §1
The nature of series [16]: Toxicity in folate-deficient diet fed SCID mouse xenografted with human IGROV1 cells assessed as body weight loss at 96 and 150 mg/kg, iv administered […] post 2 days of tumor implantation measured after 48 hrs of last dosage. It is filed as organism-based. The note with it: in vivo. In short, it runs like this:
as §1

Series [17] has as its system IGROV-1. In words: Antitumor activity against human IGROV1 cells xenografted into standard diet fed SCID mouse assessed as tumor growth at 150 mg/kg, iv administered […] post 2 days of tumor implantation measured on day 20 relative to control. It is filed as functional. In short, it runs like this: as §2
Series [18] relates to IGROV-1. In words: Antitumor activity against human IGROV1 cells xenografted into standard diet fed SCID mouse assessed as tumor growth at 28 mg/kg, iv administered […] post 2 days of tumor implantation measured on day 20 relative to control. In kind it is functional. In a few lines: as §2
Series [19] can be described thus: Toxicity in standard diet fed SCID mouse xenografted with human IGROV1 cells assessed as body weight loss at 96 and 150 mg/kg, iv administered qd for 4 times post 2 days of tumor implantation measured during compound treatment. The note with it: in vivo, 48 h. It is filed as organism-based.

Calls of active or inactive are those of the source. No cut-off for these calls is given here.

With `Nc1nc2[nH]c(CCNc3ccc(C(=O)N[C@@H](CCC(=O)O)C(=O)O)cc3)cc2c(=O)[nH]1`, the IC50 (usually the concentration that gives 50% inhibition) in series [1] amounted to 0.00032 µM; in [2], 0.666 µM; in [10], 0.0027 µM; in series [11], 0.872 µM. In series [3], the inhibition – broadly, the relative decrease from the control value, in per cent – is “inactive”. Also, the inhibition result in series [4] was “Active”. Also, the inhibition was in the range of 60 to 110% in series [5]; 60 to 110% in [6]; 80 to 90% in series [7]; 40 to 60% in series [8]; 30 to 60% in series [9]. For the same molecule, the T/C (in general, the result in the treated group divided by that in the control group, in per cent) amounted to 12% in [12], 94% in series [17] and 68% in series [18]. Besides, the Time in series [13] was 15 days. Moreover, in series [14], the LCK is given as 2.3. Further, the Activity result in series [15], in series [16] and in series [19] was “Non-Toxic” each time.
